Screening results (PubChem BioAssay)
Shown are actives, neighbours in structure and some others; about 2.3% of the full set was active somewhere.
TRPC6 act: mouse TRPC6 channel activators, primary screen, cell-based, HEK293, membrane potential dye. Short transient receptor potential channel 6 (Mus musculus), Q61143. HEK293-TRPC6 membrane potential dye fluorescence; stronger effect = higher value. B-score at 10 µM. 310,000 tested, 0.13% active. AID 2550, 2010;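 active = B-score of the integrated fluorescence ratio above library mean plus 3 SD, and starting fluorescence ratio within library mean plus 5 SD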;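 note: higher score means more depolarization so channel activation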
Target sequence (Q61143 whole entry, looked up): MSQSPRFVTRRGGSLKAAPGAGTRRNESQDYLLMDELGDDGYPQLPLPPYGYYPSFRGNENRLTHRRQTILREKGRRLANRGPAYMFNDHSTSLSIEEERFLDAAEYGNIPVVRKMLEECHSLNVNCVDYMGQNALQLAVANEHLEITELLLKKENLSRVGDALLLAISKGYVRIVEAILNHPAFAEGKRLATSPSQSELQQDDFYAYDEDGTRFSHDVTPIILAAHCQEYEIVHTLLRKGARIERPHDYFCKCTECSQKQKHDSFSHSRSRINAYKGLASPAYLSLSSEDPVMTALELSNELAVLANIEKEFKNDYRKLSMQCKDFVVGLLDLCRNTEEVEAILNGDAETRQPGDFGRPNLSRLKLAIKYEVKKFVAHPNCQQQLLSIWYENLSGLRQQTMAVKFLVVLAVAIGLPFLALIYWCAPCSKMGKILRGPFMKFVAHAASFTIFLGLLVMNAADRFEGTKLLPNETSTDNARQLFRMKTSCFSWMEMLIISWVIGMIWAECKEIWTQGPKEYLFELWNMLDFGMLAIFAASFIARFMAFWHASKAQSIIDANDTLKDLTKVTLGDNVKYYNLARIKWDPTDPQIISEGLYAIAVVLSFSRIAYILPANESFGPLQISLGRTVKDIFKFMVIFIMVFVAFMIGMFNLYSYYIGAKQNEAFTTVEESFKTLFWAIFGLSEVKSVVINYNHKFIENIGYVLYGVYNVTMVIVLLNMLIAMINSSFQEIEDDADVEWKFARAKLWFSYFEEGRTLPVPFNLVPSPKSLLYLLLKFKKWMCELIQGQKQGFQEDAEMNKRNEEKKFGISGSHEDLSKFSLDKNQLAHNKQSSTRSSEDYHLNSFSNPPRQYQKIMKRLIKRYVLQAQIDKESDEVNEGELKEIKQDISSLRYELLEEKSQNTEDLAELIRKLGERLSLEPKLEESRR
TRPC6 inh: mouse TRPC6 channel inhibitors, primary screen, cell-based, HEK293, membrane potential dye | AID 2553, 2010 | ACh-evoked depolarization; stronger effect = lower value | 310,000 tested, 1.1% active | B-score at 10 µM | Short transient receptor potential channel 6 (Mus musculus), Q61143;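 active = B-score under library mean minus 3 SD, initial fluorescence not abnormally high, positive integrated signal ratio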;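 note: B-score derived from integrated fluorescence ratio over the kinetic read; more negative B-score means stronger inhibition of depolarization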
TRPC4 block: inhibitors of mouse TRPC4 channel, primary screen, Fluo4 calcium, HEK293 TRPC4beta/mu-opioid cells | DAMGO-evoked Fluo4 calcium flux; stronger effect = lower value | 300,000 tested, 0.39% active | Short transient receptor potential channel 4 (Mus musculus), Q9QUQ5 | B-score at 10 µM | AID 2247, 2010;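 active = B-score over 3 SD under the library average, no early fluorescence shift, positive overall ratio signal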
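Assay system – HEK293 line stably carrying TRPC4beta and mu-opioid receptor · Doses – single dose · Detection – Fluo4 calcium-dye fluorescence, kinetic read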
TRPC4 potent: positive allosteric modulators of TRPC4, primary screen, cell-based, mouse TRPC4beta, HEK293 mu-opioid, Fluo-4 calcium | DAMGO EC20, Fluo-4 Ca2+ flux; stronger effect = higher value | 310,000 tested, 0.42% active | B-score at 10 µM;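 active = B-score of calcium response area above 5 SD of library B-scores, with initial fluorescence ratio within 5 SD of library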
TRPC4 agonist: activators of mouse TRPC4 channel, primary screen, Fluo4 calcium, HEK293 TRPC4beta/mu-opioid cells; 310,000 tested, 0.49% active; Short transient receptor potential channel 4 (Mus musculus), Q9QUQ5; Fluo4 calcium fluorescence; stronger effect = higher value; B-score at 10 µM;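 active = B-score above 5 SD of library B-scores, and initial fluorescence ratio not above library mean plus 5 SD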;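 note: positive B-score marks a calcium rise read as TRPC4 activation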
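Material: TRPC4beta and mu-opioid receptor HEK293 stable cells | Incubation: 45 min room-temperature Fluo4 loading, 110 s read | Detection: Kinetic Fluo4 calcium fluorescence | Measure: Integrated baseline-normalised fluorescence ratio, converted to per-well B score | Benchmarks: Low control buffer alone, high control maximal DAMGO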
Of the large screens only hits and unclear results are named; the others gave an inactive call.

CCCCCCCn1c2c(c(=N)c3c1CCC3)CCCC2	TRPC6 inh -6
Cc1ccc(C)c(OCCCN2CCNCC2)c1	none
CCC(=O)N/C(N)=N/c1nc(C)c2cc(OC)ccc2n1	TRPC4 block -7
Fc1ccc(C(c2nnnn2Cc2cccs2)N2CCN(C3CCCCC3)CC2)cc1 (stereo unspecified)	TRPC4 agonist 138
CC(=O)Nc1ccc(/C=N/N2C(=O)NC(C)(c3ccc(OC(F)F)cc3)C2=O)cc1 (stereo unspecified)	TRPC4 agonist 95
CCCC1=[N+](CC(=O)c2ccc(C)cc2)CCn2cccc21	TRPC4 block -6
CSc1ccccc1NC(=O)c1ccc(Br)o1	none
O=Cc1cc(N=Nc2cccc(C(=O)O)c2)ccc1O	none
CC(C)c1c(O)nc(SCC(=O)N2CCOCC2)[nH]c1=O	none
Cc1cc(C)cc(-n2c(SCC(=O)NCc3ccc4c(c3)OCO4)nc3ccccc3c2=O)c1	none
Cc1cccc(Cn2c(C(C)(C)C)cc3cccnc32)c1	TRPC4 block -6
CN(Cc1ccccc1NCC(=O)Nc1ccccc1C#N)C1CCCCC1	TRPC4 block -6
COc1ccc(CCN(C)CCC(=O)Nc2c(C)cc(C)cc2C)cc1OC	TRPC4 agonist 111
CCOc1ccc(NS(=O)(=O)c2ccc(NC(=S)NC(=O)CC(C)C)cc2)cc1	TRPC4 potent 22
CCCCn1nnnc1SCC(=O)c1cc(Cl)ccc1OC	none
Cc1cc(OCC(=O)N(C(C)C)C(C)C)cc(C)c1Br	TRPC4 potent 38
Cc1cccc(C(=O)NNC(=S)NC(=O)c2cccs2)c1	TRPC4 agonist 212
CCOc1cc2c3c(c1)C(C)=CC(C)(C)N3C(=O)C2=O	none
Cc1ccc(-n2c(CNc3ccc(C)c(Cl)c3)n[nH]c2=S)cc1	none
COC(=O)c1cc2c(=O)c3ccccc3oc2nc1/C=C/N(C)C	TRPC4 agonist 69
Fc1ccc(C[n+]2csc3ccccc32)cc1	none
CN(C)CCCN(C(=O)c1ccc([N+](=O)[O-])s1)c1nc2cc3c(cc2s1)OCCO3	none
Cc1ccccc1N(CC(=O)NCCSC1CCCCC1)S(=O)(=O)c1ccccc1	none
CCOc1ccc(Oc2nc(NCC(C)C)nc(OC)n2)nn1	none
Cc1sc2ncnc(SCC(=O)N(C)C3CCS(=O)(=O)C3)c2c1C (stereo unspecified)	TRPC4 potent 34
CCCn1c(SCC(=O)Nc2cc(Cl)ccc2Cl)n[nH]c1=O	none
Clc1ccc(CN2C3=NCCCN3c3ccccc32)cc1	none
CCOc1ccc(CCNC(=O)CCCn2c(=O)c3cccn3c3cccnc32)cc1OCC	none
COc1ccc(N2CCN(C3CCCCC3NS(=O)(=O)c3ccc(Cl)cc3)CC2)cc1 (stereo unspecified)	TRPC4 potent 15
CCOC(=O)C1CCN(C(=O)CCCNC(=O)Cn2cnc3sc(C)c(C)c3c2=O)CC1	none
O=C(CC1C(=O)NCCN1Cc1ccccc1C(F)(F)F)NCCc1ccccn1 (stereo unspecified)	TRPC4 agonist 116
COc1ccc(C(=O)NNC(=S)NC(=O)c2ccc(F)cc2)cc1Br	TRPC4 agonist 49
CN(C)c1ccc(CNCCC(Cc2ccccc2)c2ccco2)cc1 (stereo unspecified)	TRPC4 agonist 46
CCOC(=O)c1cnc2c(Cl)cccc2c1NCCN1CCOCC1	none
CCN(CC)S(=O)(=O)c1ccc2c(c1)nc(CCC(=O)O)n2C	none
CSc1nsc(NC(=O)Cc2ccccc2)n1	TRPC4 block -6
Cc1ccc(C)c(-n2cc(CNC(C)Cn3cncn3)c(-c3ccccc3)n2)c1 (stereo unspecified)	TRPC4 agonist 66
CCCCCCCc1c(O)nc(SCCN(C)C)[nH]c1=O	TRPC4 potent 10, TRPC4 agonist 81
COc1cc(NC(=S)N2CCCCC2C)c(OC)cc1Cl (stereo unspecified)	none
COc1ccc(NC(=O)C(c2ccc(OC)cc2)N(C)C(=O)Cc2cccs2)cc1 (stereo unspecified)	none
Cc1cc(Nc2ncc(Cl)cc2Cl)n(-c2ccccc2C)n1	TRPC4 block -7
Cc1ccc(-c2c[n+](Cc3ccc(Cl)cc3)c3n2CCC3)cc1	none
Cc1cc(NC(=S)Nc2ccc(C)c(Cl)c2)n[nH]1	none
Clc1cc(Br)ccc1OCCCNCc1ccccc1	TRPC4 agonist 75
Cc1onc(-c2ccccc2)c1C(=O)N1CCN(S(=O)(=O)c2ccc(Cl)cc2)CC1	none
CN1CCN(C2=Nc3cc(F)ccc3Cc3ccccc32)CC1	TRPC6 inh -5.2
Cc1cccc(C(=O)NC(=S)NNC(=O)COc2ccc(Cl)cc2)c1	TRPC4 agonist 68
CSc1ccc(S(=O)(=O)NCC(=O)OCC(=O)N(Cc2ccccc2)C(C)C)cc1[N+](=O)[O-]	none
COCCn1c(SCC(=O)Nc2ccc(S(=O)(=O)N3CCOCC3)cc2)nc2ccccc21	TRPC4 potent 31
CCOC(=O)Cn1nnnc1CN(Cc1ccc(OC)cc1)Cc1cc2cc(CC)ccc2[nH]c1=O	none
CC(=O)c1ccc(N2CCN(C(=O)/C=C/c3ccc(S(=O)(=O)N4CCOCC4)cc3)CC2)cc1	none
O=C(c1ccc2c3c(cccc13)CC2)C1CCCN(Cc2ccncc2)C1 (stereo unspecified)	TRPC4 agonist 44
CCN(CC)C(=O)CSc1nc2nc(C)cc(C)c2c(=O)[nH]1	none
CCOC(=O)C1CCN(CC(O)COc2ccc(C(C)(C)C)cc2)CC1 (stereo unspecified)	TRPC4 block -6
COc1ccc(/C=C2\SC(=S)N(N3C(=O)CCC3=O)C2=O)cc1O	TRPC4 potent 144
CN(CC1CCCN(CCc2cccc(C(F)(F)F)c2)C1)C(=O)c1cc2ccccc2o1 (stereo unspecified)	TRPC4 block -8
